Experimental data gathered from unrelated publications.
Each line is one published result; the experiments were not run side by side.
Target: Vascular endothelial growth factor receptor 2 (KDR, Homo sapiens, UniProt P35968)

| Structure (SMILES) | read-out | method | concentration | remaining binding [%] |
| --- | --- | --- | --- | --- |
| O=C(c1ccc(Nc2ncc(Cl)c(-c3ccc(Cl)s3)n2)cc1)N1CCC(N2CCCC2)CC1 | binding | competition with immobilised ligand | 1 µM | 2.2 |
| O=C(NCc1ncc(C(F)(F)F)cc1Cl)c1ccc2c(c1)C1(CCS(=O)(=O)CC1)[C@H](C1CC1)N2S(=O)(=O)c1ccc(F)cc1 | cell-free assay | competition with immobilised ligand | 1 µM | 83 |
| c1cnn2ncc(-c3ccnc(N4CCC45COC5)n3)c2c1 | binding | – | 1 µM | 67 |
| CCCOc1ccc([C@@H]2[C@@H](C(=O)O)[C@H](c3ccc4c(c3)OCO4)CN2CC(=O)Nc2c(CC)cccc2CC)cc1 | cell-free assay | competition with immobilised ligand | 1 µM | 72 |
| C[C@@H](c1ccc(-n2cnc3c(N)ncnc32)cc1)N1CCc2nn(C)c(Cc3ccccc3)c2C1=O | binding | competition with immobilised ligand | 0.1 µM | 69 |
| N#Cc1ccccc1CSc1nnc2c(n1)[nH]c1ccccc12 | binding | competition with immobilised ligand | 10 µM | 95 |
| N[C@@H]1CCN(c2nccc(-c3cnn4ncccc34)n2)C1 | binding | – | 1 µM | 100 |
| COc1cnc(Nc2cccc(S(N)(=O)=O)c2)nc1N1CCN(c2ccccc2)C(=O)C1 | binding | competition with immobilised ligand | 1 µM | 100 |
| CC(C)CC(=O)N1CCc2nc(-c3ccc(Br)cc3)nc(N(C)Cc3ccccc3)c2C1 | cell-free assay | competition with immobilised ligand | 0.1 µM | 100 |
| COC(=O)Nc1nc2ccc(C(=O)c3ccccc3)cc2[nH]1 | cell-free assay | competition with immobilised ligand | 10 µM | 30 |
| CN(c1nccc(-c2cnn3ncccc23)n1)C1CC1 | binding | – | 1 µM | 100 |
| CCN1CCN(Cc2ccc(C(=O)Nc3ccc(C)c(Oc4ccc5c(c4)CC(=O)N5)c3)cc2C(F)(F)F)CC1 | binding | competition with immobilised ligand | 1 µM | 100 |
| CC(C)(C)c1ccc(-c2nc(CBr)nn2-c2cccc(O)c2)cc1 | cell-free assay | competition with immobilised ligand | 10 µM | 83 |
| CC1CCCN1c1nccc(-c2cnn3ncccc23)n1 (stereo not shown) | binding | – | 1 µM | 100 |
| O=C(NCCCN1CCOCC1)c1ccc(Nc2ncc(Cl)c(-c3ccc(Cl)s3)n2)cc1 | binding | competition with immobilised ligand | 1 µM | 13 |
| CO[C@@H](C)c1c(Nc2ccc([C@@H](N(C)C(=O)C3CCS(=O)(=O)CC3)C(F)(F)F)cc2)cnc2cc(Cl)nn12 | cell-free assay | competition with immobilised ligand | 1 µM | 95 |
| F[C@@H]1CCN(c2nccc(-c3cnn4ncccc34)n2)C1 | binding | – | 1 µM | 100 |
| O=C(c1ccc(Nc2nccc(-c3cc4ccccc4s3)n2)cc1)N1CCC(N2CCCC2)CC1 | binding | competition with immobilised ligand | 1 µM | 47 |
| C[C@@H]1CN(c2ccc3ncc(-c4ccc5[nH]nc(C6CC6)c5c4)n3n2)C[C@H](C)O1 | binding | competition with immobilised ligand | 50 nM | 86 |
| N#CC1(c2ccccn2)CCN(Cc2cc(C(=O)N3CCCC3)c(=O)n3ccccc23)CC1 | cell-free assay | competition with immobilised ligand | 1 µM | 92 |
| C[C@H]1CCN(c2nccc(-c3cnn4ncccc34)n2)C1 | binding | – | 1 µM | 92 |
| CN(C)C(=O)Cn1cc(-c2nc(C3(c4ccc(-c5cnc(N)nc5)cc4)CC3)no2)cn1 | cell-free assay | competition with immobilised ligand | 1 µM | 70 |
| COc1cnc(Nc2cccc(S(N)(=O)=O)c2)nc1N1CCN(c2ccccc2)CC1 | binding | competition with immobilised ligand | 1 µM | 83 |
| COCCOc1nc(-c2ccc(Cl)nc2)nc2c1CN(C(=O)c1ncn3ccccc13)CC2 | cell-free assay | competition with immobilised ligand | 0.1 µM | 100 |
| O=C(Nc1c[nH]nc1C(=O)NC1CCNCC1)c1cc(F)cc(F)c1 | binding | competition with immobilised ligand | 1 µM | 93 |
